Laboratory results from ChEMBL document CHEMBL2034956, “Bioactive diterpenes from Callicarpa longissima” (J Nat Prod, 2012).
≈ marks a conversion by molar mass, not a printed value.

Experiments:
Type in all cases: functional, cell-based
[1] = Antiinflammatory activity in human neutrophils assessed as inhibition of FMLP/CB-induced superoxide-anion generation incubated for 5 mins prior to FMLP/CB-challenge measured after 10 mins by spectrophotometry; conditions: Neutrophil
How it was run: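 Human neutrophils isolated by dextran sedimentation and Ficoll centrifugation. Superoxide anion measured as superoxide dismutase-inhibitable reduction of ferricytochrome c.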

[2] = Antiinflammatory activity in human neutrophils assessed as inhibition of FMLP/CB-induced elastase release using Meo-Suc-Ala-Ala-Pro-Val-p-nitroanilide as substrate incubated for 5 mins prior to FMLP/CB-challenge by spectrophotometry; conditions: Neutrophil
How it was run: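 Human neutrophils isolated by dextran sedimentation and Ficoll centrifugation before elastase release measurement.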

PC-3 = assay: Antiproliferative activity against human PC3 cells after 48 hrs by SRB assay; conditions: PC-3, 48 h
How it was run: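 Cells seeded in RPMI 1640 with 5% fetal bovine serum at 37 °C, 5% CO2. After 24 h, two plates per line TCA-fixed as time-zero reference. Compound added, then 48 h further incubation at 37 °C. Cold TCA fixation, 0.4% w/v sulforhodamine B in 1% acetic acid for 10 min, acetic acid washes, dye solubilized in 10 mM Trizma base, absorbance 515 nm. IC50 is 50% absorbance reduction versus untreated cells.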

| IC50 [1] | IC50 [2] | IC50 (PC-3) | SMILES |
| --- | --- | --- | --- |
| > 10 µg/mL | > 10 µg/mL |  | COc1ccc(-c2oc3cc(OC)c(OC)c(O)c3c(=O)c2OC)cc1 |
| > 10 µg/mL | > 10 µg/mL |  | CC(C)c1ccc2c(c1)CC[C@@H](C(C)(C)O)[C@]2(C)CCC(=O)O (relative stereo) |
| 9.31 µg/mL (≈ 29.2 µM) | > 10 µg/mL | > 10 µg/mL | C=C1CC[C@H]2C(C)(C)C(=O)CC[C@]2(C)[C@H]1CC/C(C)=C/C(=O)O |
| 5.09 µg/mL (≈ 16 µM) | > 10 µg/mL | > 10 µg/mL | CC1=CC(=O)[C@H]2C(C)(C)CCC[C@]2(C)[C@H]1CC/C(C)=C/C(=O)O [CALLILONGISIN D] |
| > 10 µg/mL | > 10 µg/mL |  | C=C1C[C@@H](O)[C@H]2C(C)(C)CCC[C@]2(C)[C@H]1CC/C(C)=C/C(=O)O |
| 2.79 µg/mL (≈ 6.11 µM) | 5.21 µg/mL (≈ 11.4 µM) | > 10 µg/mL | C[C@H]1[C@H](C)CC[C@]2(C(=O)O)CC[C@]3(C)C(=CC[C@@H]4[C@@]5(C)CC[C@H](O)C(C)(C)[C@@H]5CC[C@]43C)[C@H]12 [URSOLIC ACID] |
| > 10 µg/mL | > 10 µg/mL |  | C=C(C)[C@@H]1CCC2=C[C@](O)(C(C)C)CC[C@@]23OC(=O)CC[C@@]13C (relative stereo) |
| > 10 µg/mL | > 10 µg/mL |  | COc1ccc(-c2oc3cc(OC)c(OC)c(O)c3c(=O)c2OC)cc1OC [ARTEMETIN] |

| SMILES | IC50 [1] | IC50 [2] | IC50 (PC-3) |
| --- | --- | --- | --- |
| C=C(C)[C@@H]1CCC2=C[C@]3(C(C)C)CC[C@]2(OO3)[C@@]1(C)CCC(=O)O (relative stereo) | 3.14 µg/mL (≈ 9.39 µM) | 4.66 µg/mL (≈ 13.9 µM) | > 10 µg/mL |
